Test results from ChEMBL document CHEMBL3875203, “Small molecule mimics of DFTamP1, a database designed anti-Staphylococcal peptide” (Bioorg Med Chem, 2017).
In brackets after ≈: the same amount, converted by molar mass. Activity calls are given as the source filed them. No cut-off for these calls is given here.

Tests used:
Escherichia coli [1] = assay: Antibacterial activity against Escherichia coli ATCC 25922 after 20 hrs by microdilution method; format: functional; settings: ATCC 25922, 20 h
Procedure, shortened: (§1)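 Incubated ~20 h at 37°C, then read at 630 nm. MIC is the lowest concentration with no detectable growth. Daptomycin assays had 2 mM Ca²⁺ added to the medium. Repeated several times by different investigators.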

Klebsiella pneumoniae = assay: Antibacterial activity against Klebsiella pneumoniae ATCC 13883 after 20 hrs by microdilution method; format: functional; settings: ATCC 13883, 20 h; procedure, shortened: as §1
Staphylococcus aureus [2] = assay: Antibacterial activity against Staphylococcus aureus USA400 after 20 hrs by microdilution method; format: functional; settings: USA400, 20 h; procedure, shortened: as §1
[3] = Retention time of the compound by HPLC method; format: physicochemical
Staphylococcus aureus [4] = assay: Antibacterial activity against Staphylococcus aureus UAMS-1 after 20 hrs by microdilution method; format: functional; settings: UAMS-1, 20 h; procedure, shortened: as §1
Staphylococcus aureus [5] = assay: Inhibition of methicillin-resistant Staphylococcus aureus USA300 preformed biofilms after 24 hrs by XTT assay; format: functional
Procedure, shortened: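 USA300 biofilms formed for 24 h on polystyrene wells, washed, then treated with compounds for 24 h. Remaining biofilm quantified by XTT reduction (2 h, 37°C, absorbance 450 nm, medium-plus-XTT blank). Compared with untreated control.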

[6] = Hemolytic activity against human RBC after 1 hr; format: ADME, cell-based, Erythrocyte; settings: human red blood cells
Procedure, shortened: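 Human red blood cells were washed three times in normal saline (800 g, 10 min) and made up as a 2% suspension. After centrifugation, supernatant absorbance was read at 545 nm. Lysis was set at 100% for 1% Triton X-100 and 0% for untreated cells; HL50 is the 50% hemolytic concentration.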

[7] = Therapeutic index, ratio of HC50 for human RBC to MIC for methicillin-resistant Staphylococcus aureus USA300; settings: human red blood cells, read-out: TI
Procedure, shortened: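 Supernatant hemoglobin read at 545 nm; 1% Triton X-100 = 100% lysis, untreated = 0%. HL50 divided by USA300 MIC gives the selectivity index.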

Staphylococcus aureus [8] = assay: Antibacterial activity against methicillin-resistant Staphylococcus aureus USA300 after 20 hrs at pH 6.8 to 8 by microdilution method; format: functional
Procedure, shortened: (§2)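 MIC = lowest concentration with no detectable growth. pH series run at pH 6.8, 7.4 and 8.0. Daptomycin wells carried 2 mM Ca²⁺. Repeated by different investigators on different dates.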

Staphylococcus aureus [9] = assay: Antibacterial activity against Staphylococcus aureus Mu50 after 20 hrs by microdilution method; format: functional; settings: Mu50, 20 h; procedure, shortened: as §1
Pseudomonas aeruginosa [10] = assay: Antibacterial activity against Pseudomonas aeruginosa PAO1 after 20 hrs by microdilution method; format: functional; settings: PAO1, 20 h; procedure, shortened: as §1
Staphylococcus aureus [11] = assay: Ratio of MIC for methicillin-resistant Staphylococcus aureus USA300 in presence of 100 mM NaCl to MIC for methicillin-resistant Staphylococcus aureus USA300 in absence of 100 mM NaCl; format: functional
Procedure, shortened: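 Broth microdilution MIC against S. aureus USA300 in TSB with and without 100 mM NaCl. Inoculum 10⁶ CFU/mL exponential-phase cells, ~20 h at 37°C, OD630 read-out, no-growth endpoint. Ratio of MIC with salt to MIC without salt.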

Staphylococcus aureus [12] = assay: Antibacterial activity against Staphylococcus aureus USA200 after 20 hrs by microdilution method; format: functional; settings: USA200, 20 h; procedure, shortened: as §1
Staphylococcus aureus [13] = assay: Antibacterial activity against Staphylococcus aureus Newman after 20 hrs by microdilution method; format: functional; procedure, shortened: as §1
Staphylococcus aureus [14] = assay: Inhibition of surface attachment by methicillin-resistant Staphylococcus aureus USA300 assessed as reduction in biofilm formation after 4 hrs by XTT assay; format: functional
Staphylococcus aureus [15] = assay: Antibacterial activity against methicillin-resistant Staphylococcus aureus USA300 after 20 hrs by microdilution method; format: functional; settings: USA300, 20 h; procedure, shortened: as §2
Staphylococcus aureus [16] = assay: Induction of membrane damage in methicillin-resistant Staphylococcus aureus USA300 measured up to 90 mins by propidium iodide staining based fluorescence spectroscopic analysis
Escherichia coli [17] = assay: Antibacterial activity against Escherichia coli K-12 after overnight incubation by broth microdilution method; format: functional
Staphylococcus aureus [18] = assay: Antibacterial activity against methicillin-resistant Staphylococcus aureus USA300 LAC after overnight incubation by broth microdilution method; format: functional; procedure, shortened: as §2
Pseudomonas aeruginosa [19] = assay: Antibacterial activity against Pseudomonas aeruginosa PAO1 after overnight incubation by broth microdilution method; format: functional
Staphylococcus aureus [20] = assay: Induction of membrane damage in methicillin-resistant Staphylococcus aureus USA300 measured for 90 mins by propidium iodide staining based fluorescence spectroscopic analysis; format: functional

Molecule | MIC (Escherichia coli [1]) [µM] | MIC (Klebsiella pneumoniae) [µM] | MIC (Staphylococcus aureus [2]) [µM] | Retention_time [3] [min] | MIC (Staphylococcus aureus [4]) [µM] | HC50 at 1 h [6] [µM] | selectivity ratio [7] | MIC (Staphylococcus aureus [9]) [µM] | MIC (Pseudomonas aeruginosa [10]) [µM] | Ratio (Staphylococcus aureus [11]) | MIC (Staphylococcus aureus [12]) [µM] | MIC (Staphylococcus aureus [13]) [µM] | MIC (Staphylococcus aureus [15]) [µM] | Activity (Staphylococcus aureus [20]) | other results
CCCC(CCC)(c1c[nH]c2cc(C3=NCCN3)ccc12)c1c[nH]c2cc(C3=NCCN3)ccc12.CS(=O)(=O)O.CS(=O)(=O)O | > 50 | > 50 | 3.1 | 12.102 | 12.5 to 25 | 150 | 48 to 96 | 3.1 | > 50 | <=2 | < 1.5 | 3.1 | 1.6 to 3.1 | – | inhibition (INH) (Staphylococcus aureus [5]): 50%; Activity (Staphylococcus aureus [8]): Active; inhibition (INH) (Staphylococcus aureus [14]): 40%; Activity (Staphylococcus aureus [16]): Active
CCC(CC)(c1c[nH]c2cc(C3=NCCN3)ccc12)c1c[nH]c2cc(C3=NCCN3)ccc12.CS(=O)(=O)O.CS(=O)(=O)O | > 50 | > 50 | – | 11.015 | – | 300 | 48 | – | > 50 | <=2 | – | – | 6.2 | – | –
H-GLLSLLSLLGKLL-NH2 | – | – | – | – | – | – | – | – | – | – | – | – | – | – | MIC (Escherichia coli [17]): > 120 µM; MIC (Staphylococcus aureus [18]): 3.1 µM; MIC (Pseudomonas aeruginosa [19]): > 120 µM
CCCCCCCCCC(=O)N[C@@H](Cc1c[nH]c2ccccc12)C(=O)N[C@@H](CC(N)=O)C(=O)N[C@@H](CC(=O)O)C(=O)N[C@@H]1C(=O)NCC(=O)N[C@@H](CCCN)C(=O)N[C@@H](CC(=O)O)C(=O)N[C@H](C)C(=O)N[C@@H](CC(=O)O)C(=O)NCC(=O)N[C@H](CO)C(=O)N[C@@H]([C@H](C)CC(=O)O)C(=O)N[C@@H](CC(=O)c2ccccc2N)C(=O)O[C@@H]1C [DAPTOMYCIN] | – | – | 0.78 (≈ 1.26 µg/mL) | – | > 12.5 | – | – | 3.1 (≈ 5.02 µg/mL) | – | – | 0.78 (≈ 1.26 µg/mL) | – | 0.78 (≈ 1.26 µg/mL) | Active | –
CS(=O)(=O)O.CS(=O)(=O)O.c1cc2c(Cc3c[nH]c4cc(C5=NCCN5)ccc34)c[nH]c2cc1C1=NCCN1 | > 50 | > 50 | – | 9.215 | – | 1300 | 26 | – | > 50 | – | – | – | 50 | – | –
Brc1cccc(Br)c1C(c1c[nH]c2cc(C3=NCCN3)ccc12)c1c[nH]c2cc(C3=NCCN3)ccc12.CS(=O)(=O)O.CS(=O)(=O)O | > 50 | > 50 | 3.1 | 11.159 | 6.2 | 150 | 24 to 48 | 6.2 | > 50 | – | 3.1 | 3.1 to 6.2 | 3.1 to 12.5 | Active | –
CS(=O)(=O)O.CS(=O)(=O)O.c1cc2c(C3(c4c[nH]c5cc(C6=NCCN6)ccc45)CCCCC3)c[nH]c2cc1C1=NCCN1 | > 50 | > 50 | 6.2 | 11.276 | 25 | 150 to 300 | 24 to 48 | 6.2 | > 50 | <=2 | 6.2 | 6.2 | 6.2 | Active | MIC (Escherichia coli [17]): > 200 µM; MIC (Staphylococcus aureus [18]): 6.2 µM; MIC (Pseudomonas aeruginosa [19]): 100 µM
CS(=O)(=O)O.CS(=O)(=O)O.c1ccc(C(c2c[nH]c3cc(C4=NCCN4)ccc23)c2c[nH]c3cc(C4=NCCN4)ccc23)cc1 | > 50 | > 50 | – | 10.643 | – | 600 | 24 | – | > 50 | – | – | – | 25 | – | –
Cl.Clc1cccc(Cl)c1C(c1c[nH]c2ccc(C3=NCCN3)cc12)c1c[nH]c2ccc(C3=NCCN3)cc12 | > 50 | > 50 | – | 10.537 | – | > 600 | > 48 | – | > 50 | – | – | – | 12.5 | – | –
CS(=O)(=O)O.CS(=O)(=O)O.Clc1cccc(Cl)c1C(c1c[nH]c2cc(C3=NCCN3)ccc12)c1c[nH]c2cc(C3=NCCN3)ccc12 | > 50 | > 50 | 12.5 | 10.973 | > 25 | 300 | 24 to 48 | > 25 | > 50 | <=2 | 12.5 | 12.5 | 6.2 to 12.5 | Active | –
CS(=O)(=O)O.CS(=O)(=O)O.Cn1cc(C2(c3cn(C)c4cc(C5=NCCN5)ccc34)CCCCC2)c2ccc(C3=NCCN3)cc21 | – | – | 12.5 | – | ≥ 25 | – | – | 25 | – | <=2 | 25 | 12.5 | 12.5 to 25 | – | –
CS(=O)(=O)O.CS(=O)(=O)O.Clc1ccc(C(c2c[nH]c3cc(C4=NCCN4)ccc23)c2c[nH]c3cc(C4=NCCN4)ccc23)cc1 | > 50 | > 50 | 6.2 | 11.491 | 12.5 | 150 | 24 to 48 | 6.2 | 25 | <=2 | 6.2 | 6.2 | 3.1 to 6.2 | Active | –
CS(=O)(=O)O.CS(=O)(=O)O.c1cc2c(C(c3c[nH]c4cc(C5=NCCN5)ccc34)C3CCCCC3)c[nH]c2cc1C1=NCCN1 | > 50 | > 50 | – | 11.832 | – | 20 to 40 | 7 to 14 | – | > 50 | – | – | – | 3.1 | – | –
CC(C)(c1c[nH]c2cc(C3=NCCN3)ccc12)c1c[nH]c2cc(C3=NCCN3)ccc12.CS(=O)(=O)O.CS(=O)(=O)O | > 50 | > 50 | – | 10.005 | – | > 830 | 33 | – | > 50 | – | – | – | 25 | – | –
CS(=O)(=O)O.CS(=O)(=O)O.Clc1ccc(C(c2c[nH]c3cc(C4=NCCN4)ccc23)c2c[nH]c3cc(C4=NCCN4)ccc23)c(Cl)c1 | 12.5 | > 50 | – | 11.924 | – | 40 | 12 | – | 25 to 50 | – | – | – | 3.1 to 6.2 | – | –
CS(=O)(=O)O.CS(=O)(=O)O.NCc1ccc2c(C3(c4c[nH]c5cc(CN)ccc45)CCCCC3)c[nH]c2c1 | > 50 | > 50 | – | 10.788 | – | 75 to 150 | 12 to 24 | – | > 50 | – | – | – | 6.2 to 12.5 | – | –
